pIC50: −log10 of the molar value. Each block holds one compound with its values, some of them ahead of it. The source made the active and inactive calls. The calls are words filed in the database; no cut-off is given here.
Experiments:
HT-29 [1] = experiment: cells; conditions: Homo sapiens
HT-29 [2] = experiment: Cell cycle arrest in human HT-29 cells assessed as accumulation in G2/M phase at 3 ug/ml incubated for 48 hrs by propidium iodide base flow cytometry analysis (reference value: 2.4%); assay type: functional; conditions: dose 3 µg/ml
HT-29 [3] = experiment: Antiproliferative activity against human HT-29 cells assessed as dead cells by measuring green fluorescent cells at 1 to 3 ug/mL by IncuCyte live-cell imaging assay; assay type: functional, cell-based
Procedure, shortened: (§1)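 HT-29 cells (5×10^3/well) in DMEM with 10% FBS, cultured 24 h at 37 °C, 5% CO2, then treated with graded concentrations of compound; 0.1% DMSO vehicle control. YOYO-1 iodide DNA dye added; green-fluorescent cells counted as dead, imaged every 2 h for 72 h in an IncuCyte system. Three replicates; mean ± SD of three independent experiments.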

FHC [4] = experiment: Cytotoxicity aganist human FHC at 10 ug/ml measured after 72 hrs by IncuCyte live-cell imaging assay
HT-29 [5] = experiment: Cytotoxicity against human HT-29 cells assessed as reduction in cell viability measured after 36 hrs by MTT assay; assay type: functional, cell-based; conditions: dose 0.56-1.67 µg/ml
FHC [6] = experiment: Cytotoxicity aganist human FHC at 0.19 ug/ml measured after 72 hrs by IncuCyte live-cell imaging assay
HT-29 [7] = experiment: Cell cycle arrest in human HT-29 cells assessed as accumulation in S phase at 3 ug/ml incubated for 48 hrs by propidium iodide base flow cytometry analysis (reference value: 22.4%); assay type: functional; conditions: dose 3 µg/ml
HT-29 [8] = experiment: Antiproliferative activity against human HT-29 cells assessed as dead cells by measuring green fluorescent cells at 5 ug/mL for 72 hrs by IncuCyte live-cell imaging assay; assay type: functional, cell-based; conditions: dose 5.0 µg/ml
Procedure, shortened: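 HT-29 cells (5×10^3 per well) in DMEM with 10% FBS at 37 °C, 5% CO2; compound added after 24 h culture. YOYO-1 iodide added, green-fluorescent cells counted as dead; live-cell imaging every 2 h for 72 h; three replicates; mean ± SD of three independent experiments.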

HT-29 [9] = experiment: Cell cycle arrest in human HT-29 cells assessed as accumulation in G0/G1 phase at 3 ug/ml incubated for 48 hrs by propidium iodide base flow cytometry analysis (reference value: 71.6%); assay type: functional; conditions: dose 3 µg/ml
HT-29 [10] = experiment: Cytotoxicity against human HT-29 cells assessed as reduction in cell viability at 5 ug/mL by MTT assay; assay type: functional, cell-based; conditions: dose 5.0 µg/ml
HT-29 [11] = experiment: Antiproliferative activity against human HT-29 cells assessed as dead cells by measuring green fluorescent cells for 48 to 72 hrs by IncuCyte live-cell imaging assay; assay type: functional, cell-based
Procedure, shortened: as §1

FHC [12] = experiment: Antiproliferative activity aganist human FHC at 10 ug/ml measured after 72 hrs by MTT assay; assay type: cell-based; conditions: at 10 µg/mL
[13] = molecular target: Serine/threonine-protein kinase B-raf (Homo sapiens, UniProt P15056); experiment: Inhibition of B-Raf (unknown origin) by mobility shift assay
Chain of Serine/threonine-protein kinase B-raf (P15056 whole entry): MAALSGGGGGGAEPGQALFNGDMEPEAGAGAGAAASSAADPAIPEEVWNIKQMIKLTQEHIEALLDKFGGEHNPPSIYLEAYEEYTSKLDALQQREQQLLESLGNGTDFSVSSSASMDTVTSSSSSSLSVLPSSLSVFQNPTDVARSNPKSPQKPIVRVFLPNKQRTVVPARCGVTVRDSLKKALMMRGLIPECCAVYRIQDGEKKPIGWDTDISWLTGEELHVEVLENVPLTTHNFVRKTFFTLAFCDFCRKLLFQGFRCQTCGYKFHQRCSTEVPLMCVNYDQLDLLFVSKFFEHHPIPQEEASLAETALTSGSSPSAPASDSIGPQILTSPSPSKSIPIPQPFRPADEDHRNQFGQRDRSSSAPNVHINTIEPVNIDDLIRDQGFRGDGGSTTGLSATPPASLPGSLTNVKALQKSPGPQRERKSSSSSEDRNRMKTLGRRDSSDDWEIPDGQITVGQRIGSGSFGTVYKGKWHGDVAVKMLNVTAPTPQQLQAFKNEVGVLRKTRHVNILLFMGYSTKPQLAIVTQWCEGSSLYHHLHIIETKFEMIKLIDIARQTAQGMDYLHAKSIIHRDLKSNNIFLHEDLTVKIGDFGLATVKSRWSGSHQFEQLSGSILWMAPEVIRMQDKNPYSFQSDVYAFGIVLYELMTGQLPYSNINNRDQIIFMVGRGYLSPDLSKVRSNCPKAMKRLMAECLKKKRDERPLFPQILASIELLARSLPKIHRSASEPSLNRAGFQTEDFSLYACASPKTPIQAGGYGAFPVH

[14] = molecular target: T1, Hepatocyte growth factor receptor (Homo sapiens, UniProt P08581); experiment: Inhibition of c-Met (unknown origin) using FAM-labelled peptide and ATP incubated for 10 mins by mobility shift assay
T1 sequence (P08581 whole entry): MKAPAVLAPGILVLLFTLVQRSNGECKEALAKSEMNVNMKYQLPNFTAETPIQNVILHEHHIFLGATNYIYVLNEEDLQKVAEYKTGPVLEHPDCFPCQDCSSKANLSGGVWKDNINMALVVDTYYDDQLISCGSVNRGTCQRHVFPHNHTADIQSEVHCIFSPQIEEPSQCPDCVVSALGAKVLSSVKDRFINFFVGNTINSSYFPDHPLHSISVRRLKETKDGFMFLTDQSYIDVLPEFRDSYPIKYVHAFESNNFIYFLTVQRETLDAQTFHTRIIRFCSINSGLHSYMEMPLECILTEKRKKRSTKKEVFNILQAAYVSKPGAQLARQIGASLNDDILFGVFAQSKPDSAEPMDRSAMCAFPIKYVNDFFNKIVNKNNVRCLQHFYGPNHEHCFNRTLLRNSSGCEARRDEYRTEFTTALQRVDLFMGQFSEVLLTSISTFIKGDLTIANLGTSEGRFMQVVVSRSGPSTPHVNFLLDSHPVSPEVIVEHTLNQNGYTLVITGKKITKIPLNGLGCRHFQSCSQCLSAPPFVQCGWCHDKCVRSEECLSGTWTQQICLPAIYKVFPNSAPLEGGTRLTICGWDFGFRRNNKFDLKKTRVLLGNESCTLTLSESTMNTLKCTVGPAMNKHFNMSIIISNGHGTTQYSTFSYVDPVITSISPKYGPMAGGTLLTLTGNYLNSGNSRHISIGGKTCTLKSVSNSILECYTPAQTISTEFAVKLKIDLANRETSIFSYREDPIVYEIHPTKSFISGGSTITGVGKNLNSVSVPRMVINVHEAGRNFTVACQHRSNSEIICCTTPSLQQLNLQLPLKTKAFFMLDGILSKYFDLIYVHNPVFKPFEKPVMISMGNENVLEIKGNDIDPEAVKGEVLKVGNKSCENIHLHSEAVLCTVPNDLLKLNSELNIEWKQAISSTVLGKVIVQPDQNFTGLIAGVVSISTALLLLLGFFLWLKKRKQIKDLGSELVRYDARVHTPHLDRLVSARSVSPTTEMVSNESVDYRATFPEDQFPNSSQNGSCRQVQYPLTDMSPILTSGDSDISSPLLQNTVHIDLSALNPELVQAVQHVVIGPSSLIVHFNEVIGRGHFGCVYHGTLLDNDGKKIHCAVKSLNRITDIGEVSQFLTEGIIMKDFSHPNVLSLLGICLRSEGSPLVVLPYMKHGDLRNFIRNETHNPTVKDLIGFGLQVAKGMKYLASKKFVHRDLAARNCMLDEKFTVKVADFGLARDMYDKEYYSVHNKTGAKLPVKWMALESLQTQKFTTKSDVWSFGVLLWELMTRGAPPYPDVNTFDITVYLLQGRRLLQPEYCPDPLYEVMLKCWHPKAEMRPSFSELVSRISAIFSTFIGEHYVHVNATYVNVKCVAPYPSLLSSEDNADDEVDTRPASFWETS

HT-29 [15] = experiment: Cell cycle arrest in human HT-29 cells assessed as accumulation in S phase at 1 ug/ml incubated for 48 hrs by propidium iodide base flow cytometry analysis (reference value: 22.4%); assay type: functional; conditions: dose 1 µg/ml
HT-29 [16] = experiment: Cell cycle arrest in human HT-29 cells assessed as accumulation in G2/M phase at 0.3 ug/ml incubated for 48 hrs by propidium iodide base flow cytometry analysis (reference value: 2.4%); assay type: functional; conditions: dose 0.3 µg/ml
[17] = molecular target: T2, Tyrosine-protein kinase receptor UFO (Homo sapiens, UniProt P30530); experiment: Inhibition of AXL (unknown origin) using FAM-labelled peptide and ATP incubated for 10 mins by mobility shift assay
T2 sequence (P30530 whole entry): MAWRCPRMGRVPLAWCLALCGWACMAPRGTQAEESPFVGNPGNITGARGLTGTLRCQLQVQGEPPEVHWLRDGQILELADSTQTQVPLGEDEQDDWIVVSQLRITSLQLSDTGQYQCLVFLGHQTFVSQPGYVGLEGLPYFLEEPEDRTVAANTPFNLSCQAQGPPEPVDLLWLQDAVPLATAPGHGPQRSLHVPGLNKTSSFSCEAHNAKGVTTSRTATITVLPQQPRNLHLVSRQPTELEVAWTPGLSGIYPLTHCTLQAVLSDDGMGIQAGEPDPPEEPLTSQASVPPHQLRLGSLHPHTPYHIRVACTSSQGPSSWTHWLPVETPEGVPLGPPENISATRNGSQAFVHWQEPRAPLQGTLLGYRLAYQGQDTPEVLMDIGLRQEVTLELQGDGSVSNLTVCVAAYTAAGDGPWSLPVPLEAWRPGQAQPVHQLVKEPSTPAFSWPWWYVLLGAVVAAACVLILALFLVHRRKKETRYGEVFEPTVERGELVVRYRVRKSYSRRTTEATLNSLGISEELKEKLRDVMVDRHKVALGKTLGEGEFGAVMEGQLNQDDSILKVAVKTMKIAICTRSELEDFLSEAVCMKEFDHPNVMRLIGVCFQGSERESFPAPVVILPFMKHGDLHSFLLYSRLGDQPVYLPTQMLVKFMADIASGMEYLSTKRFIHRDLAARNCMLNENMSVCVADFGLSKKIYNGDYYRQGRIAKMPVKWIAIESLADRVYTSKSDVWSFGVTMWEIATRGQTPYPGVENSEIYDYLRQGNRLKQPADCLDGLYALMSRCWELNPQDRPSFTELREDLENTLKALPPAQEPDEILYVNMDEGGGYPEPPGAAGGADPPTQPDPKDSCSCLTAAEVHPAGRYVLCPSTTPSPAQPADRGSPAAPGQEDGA

[18] = molecular target: Platelet-derived growth factor receptor alpha (Homo sapiens, UniProt P16234); experiment: Inhibition of PDGFR alpha (unknown origin) by mobility shift assay
[19] = molecular target: Proto-oncogene tyrosine-protein kinase Src (Homo sapiens, UniProt P12931); experiment: Inhibition of c-Src (unknown origin) using FAM-labelled peptide and ATP incubated for 10 mins by mobility shift assay
HT-29 [20] = experiment: Cell cycle arrest in human HT-29 cells assessed as accumulation in G0/G1 phase at 0.3 ug/ml incubated for 48 hrs by propidium iodide base flow cytometry analysis (reference value: 71.6%); assay type: functional; conditions: dose 0.3 µg/ml
HT-29 [21] = experiment: Cytotoxicity against human HT-29 cells assessed as reduction in cell viability measured at 0.56 to 1.67 microg/ml by IncuCyte live-cell imaging assay; conditions: dose 0.56-1.67 µg/ml, TDE = time-dependent effect
[22] = molecular target: Macrophage-stimulating protein receptor (Homo sapiens, UniProt Q04912); experiment: Inhibition of Ron (unknown origin) using FAM-labelled peptide and ATP incubated for 10 mins by mobility shift assay
Chain of Macrophage-stimulating protein receptor (Q04912 25-304 limits assumed): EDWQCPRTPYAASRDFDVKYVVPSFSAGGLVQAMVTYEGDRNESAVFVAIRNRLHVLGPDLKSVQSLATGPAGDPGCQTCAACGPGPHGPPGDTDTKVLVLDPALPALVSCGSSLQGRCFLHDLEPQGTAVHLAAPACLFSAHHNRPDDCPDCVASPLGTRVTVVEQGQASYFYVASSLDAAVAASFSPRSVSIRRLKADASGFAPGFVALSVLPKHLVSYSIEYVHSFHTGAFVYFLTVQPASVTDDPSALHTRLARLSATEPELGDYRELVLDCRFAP
Chain of Macrophage-stimulating protein receptor (Q04912 310-1400 limits assumed): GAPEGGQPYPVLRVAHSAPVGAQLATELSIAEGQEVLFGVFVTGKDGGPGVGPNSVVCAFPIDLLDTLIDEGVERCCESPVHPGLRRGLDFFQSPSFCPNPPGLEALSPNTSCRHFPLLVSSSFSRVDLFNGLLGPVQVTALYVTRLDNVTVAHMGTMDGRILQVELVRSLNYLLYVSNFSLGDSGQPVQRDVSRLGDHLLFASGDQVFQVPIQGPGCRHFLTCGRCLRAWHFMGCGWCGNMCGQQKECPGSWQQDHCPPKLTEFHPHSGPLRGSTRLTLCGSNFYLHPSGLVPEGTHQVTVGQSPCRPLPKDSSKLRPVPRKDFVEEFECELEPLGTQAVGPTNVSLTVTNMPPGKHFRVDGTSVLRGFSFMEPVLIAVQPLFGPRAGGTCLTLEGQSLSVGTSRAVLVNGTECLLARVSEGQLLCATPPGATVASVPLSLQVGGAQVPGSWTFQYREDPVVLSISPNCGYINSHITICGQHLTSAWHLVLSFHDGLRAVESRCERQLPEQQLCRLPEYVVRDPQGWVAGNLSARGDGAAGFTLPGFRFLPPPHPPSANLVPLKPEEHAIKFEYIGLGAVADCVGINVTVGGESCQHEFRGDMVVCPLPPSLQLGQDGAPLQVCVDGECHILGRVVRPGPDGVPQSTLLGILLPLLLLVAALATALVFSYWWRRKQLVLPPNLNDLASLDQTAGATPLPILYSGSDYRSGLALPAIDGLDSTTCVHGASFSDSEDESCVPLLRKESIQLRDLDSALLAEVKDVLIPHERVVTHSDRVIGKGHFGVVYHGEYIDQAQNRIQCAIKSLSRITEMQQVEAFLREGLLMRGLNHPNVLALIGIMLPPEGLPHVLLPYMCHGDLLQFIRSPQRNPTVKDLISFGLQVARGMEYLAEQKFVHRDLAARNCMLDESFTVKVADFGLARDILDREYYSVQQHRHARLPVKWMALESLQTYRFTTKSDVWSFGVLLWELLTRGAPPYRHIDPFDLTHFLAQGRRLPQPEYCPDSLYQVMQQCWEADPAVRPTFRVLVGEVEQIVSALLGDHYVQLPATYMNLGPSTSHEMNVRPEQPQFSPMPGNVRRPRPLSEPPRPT

HT-29 [23] = experiment: Cell cycle arrest in human HT-29 cells assessed as accumulation in G2/M phase at 1 ug/ml incubated for 48 hrs by propidium iodide base flow cytometry analysis (reference value: 2.4%); assay type: functional; conditions: dose 1 µg/ml
[24] = molecular target: T1, Hepatocyte growth factor receptor; experiment: Inhibition of c-Met (unknown origin) using FAM-labelled peptide and ATP incubated for 10 mins by mobility shift assay relative to control
[25] = molecular target: Mast/stem cell growth factor receptor Kit (Homo sapiens, UniProt P10721); experiment: Inhibition of c-Kit (unknown origin) using FAM-labelled peptide and ATP incubated for 10 mins by mobility shift assay
HT-29 [26] = experiment: Cell cycle arrest in human HT-29 cells assessed as accumulation in S phase at 0.3 ug/ml incubated for 48 hrs by propidium iodide base flow cytometry analysis (reference value: 22.4%); assay type: functional; conditions: dose 0.3 µg/ml
[27] = molecular target: Insulin-like growth factor 1 receptor (Homo sapiens, UniProt P08069); experiment: Inhibition of IGF1R (unknown origin) by mobility shift assay
Chain of Insulin-like growth factor 1 receptor (P08069 31-736 limits assumed): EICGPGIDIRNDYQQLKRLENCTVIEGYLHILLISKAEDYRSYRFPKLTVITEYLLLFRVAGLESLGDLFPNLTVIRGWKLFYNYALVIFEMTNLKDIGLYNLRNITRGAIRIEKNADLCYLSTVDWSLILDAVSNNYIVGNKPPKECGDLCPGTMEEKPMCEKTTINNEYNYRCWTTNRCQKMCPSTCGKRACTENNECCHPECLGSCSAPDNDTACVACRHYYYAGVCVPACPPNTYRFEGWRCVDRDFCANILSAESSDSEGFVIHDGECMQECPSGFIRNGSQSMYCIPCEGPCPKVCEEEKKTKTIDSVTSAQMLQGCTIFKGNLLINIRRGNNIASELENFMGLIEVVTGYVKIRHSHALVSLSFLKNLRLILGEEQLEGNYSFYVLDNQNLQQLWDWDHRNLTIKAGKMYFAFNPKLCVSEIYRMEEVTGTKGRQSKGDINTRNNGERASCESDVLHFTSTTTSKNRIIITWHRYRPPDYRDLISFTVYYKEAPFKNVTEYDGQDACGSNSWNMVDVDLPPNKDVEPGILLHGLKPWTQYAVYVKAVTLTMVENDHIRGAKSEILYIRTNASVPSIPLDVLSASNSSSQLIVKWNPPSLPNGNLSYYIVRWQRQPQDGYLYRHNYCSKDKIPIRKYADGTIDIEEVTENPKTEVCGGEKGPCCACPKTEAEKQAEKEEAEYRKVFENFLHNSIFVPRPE
Chain of Insulin-like growth factor 1 receptor (P08069 741-1367 limits assumed): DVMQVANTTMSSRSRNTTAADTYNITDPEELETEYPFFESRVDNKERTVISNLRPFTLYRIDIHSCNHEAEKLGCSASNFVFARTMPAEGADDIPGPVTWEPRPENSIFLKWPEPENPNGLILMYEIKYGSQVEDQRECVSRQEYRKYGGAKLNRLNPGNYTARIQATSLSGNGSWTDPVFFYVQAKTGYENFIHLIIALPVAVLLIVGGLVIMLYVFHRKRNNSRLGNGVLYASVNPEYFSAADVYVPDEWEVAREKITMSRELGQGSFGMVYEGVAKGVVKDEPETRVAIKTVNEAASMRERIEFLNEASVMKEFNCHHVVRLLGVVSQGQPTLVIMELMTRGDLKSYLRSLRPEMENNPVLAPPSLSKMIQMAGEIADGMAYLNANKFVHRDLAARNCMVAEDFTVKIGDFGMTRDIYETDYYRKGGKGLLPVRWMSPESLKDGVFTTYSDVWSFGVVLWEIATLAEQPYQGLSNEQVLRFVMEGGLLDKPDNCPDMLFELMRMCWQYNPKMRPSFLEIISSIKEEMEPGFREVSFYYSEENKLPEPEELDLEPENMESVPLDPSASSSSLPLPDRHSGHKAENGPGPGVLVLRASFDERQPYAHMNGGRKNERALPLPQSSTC

HT-29 [28] = experiment: Cell cycle arrest in human HT-29 cells assessed as accumulation in G0/G1 phase at 1 ug/ml incubated for 48 hrs by propidium iodide base flow cytometry analysis (reference value: 71.6%); assay type: functional; conditions: dose 1 µg/ml

SMILES: COc1cc2c(Oc3ccc(NC(=O)NN4C(=O)CSC4c4ccc(F)cc4)cc3)ccnc2cc1OC1CCN(C(=O)NC2CCCCC2)CC1 (configuration not stated)
pIC50 (HT-29 [1]): 5.47

SMILES: COc1cc2nccc(Sc3ccc(NC(=O)NN4C(=O)CSC4c4c(F)cccc4F)cc3)c2cc1OCC1CCN(C(=O)NC(C)C)CC1 (configuration not stated)
pIC50 (HT-29 [1]): < 5.00

SMILES: COc1cc2c(Oc3cccc(NC(=O)NN4C(=O)CSC4c4c(F)cccc4F)c3)ccnc2cc1OC1CCN(C(=O)NC(C)C)CC1 (configuration not stated)
pIC50 (HT-29 [1]): < 5.00

SMILES: COc1cc2c(Sc3ccc(NC(=O)NN4C(=O)CSC4c4c(F)cccc4F)cc3)ccnc2cc1OC1CCCN(C(=O)NC(C)C)C1 (configuration not stated)
pIC50 (HT-29 [1]): < 5.00

SMILES: COc1cc2c(Sc3ccc(NC(=O)NN4C(=O)CSC4c4c(F)cccc4F)cc3)cc(N)nc2cc1OC1CCN(C(=O)NC(C)C)CC1 (configuration not stated)
pIC50 (HT-29 [1]): 5.25

SMILES: CNC(=O)c1cc(Oc2ccc(NC(=O)Nc3ccc(Cl)c(C(F)(F)F)c3)c(F)c2)ccn1 [REGORAFENIB]
Activity (HT-29 [2]): 2%
AC50 (HT-29 [3]): Active
Activity (FHC [4]): Toxic
Activity (HT-29 [5]): inactive
Activity (FHC [6]): Toxic
Activity (HT-29 [7]): 15.7%
Activity (HT-29 [8]): Active
Activity (HT-29 [9]): 78.5%
Activity (HT-29 [10]): inactive
Activity (HT-29 [11]): Active
pIC50 (HT-29 [1]): 5.54
Activity (FHC [12]): 13.5%

SMILES: COc1cc2c(Oc3ccc(NC(=O)NN4C(=O)CSC4c4c(F)cccc4F)cc3)ccnc2cc1OC1CCN(C(=O)NC(C)C)CC1 (configuration not stated)
pIC50 [13]: < 5.00
pIC50 [14]: 6.42
Activity (HT-29 [2]): 4.4%
Activity (HT-29 [3]; dose 1-3 µg/ml, time 48-72 hrs, TDE = time-dependent effect): Tde
Activity (HT-29 [15]): 20.3%
Activity (FHC [4]): Toxic
Activity (HT-29 [16]): 3.8%
Activity (HT-29 [5]): Dose-dependent effect
Activity (HT-29 [7]): 18.3%
pIC50 [17]: 6.20
pIC50 [18]: 6.42
pIC50 [19]: 6.38
Activity (HT-29 [20]): 71.3%
Activity (HT-29 [8]): Active
Activity (HT-29 [21]): Tde
Activity (HT-29 [9]): 71.2%
pIC50 [22]: 6.91
Activity (HT-29 [23]): 4.3%
pIC50 [24]: 6.42
pIC50 [25]: < 5.00
Activity (HT-29 [26]): 19.7%
pIC50 [27]: < 5.00
Activity (HT-29 [10]): Active
Activity (HT-29 [11]; dose 1-3 µg/ml, time 48-72 hrs): Dose-dependent effect
pIC50 (HT-29 [1]): 6.51
Activity (HT-29 [28]): 71.5%
Activity (FHC [12]): 26.7%

SMILES: COc1cc2c(Oc3ccc(NC(=O)NN4C(=O)CSC4c4ccc(F)cc4)cc3)ccnc2cc1OC1CCN(C(=O)NCc2ccccc2)CC1 (configuration not stated)
pIC50 (HT-29 [1]): 5.18

Continued, values first:

pIC50 (HT-29 [1]): 6.17
SMILES: COc1cc2c(Oc3ccc(NC(=O)NN4C(=O)CSC4c4cccc(F)c4)cc3)ccnc2cc1OC1CCN(C(=O)NC(C)C)CC1 (configuration not stated)

pIC50 (HT-29 [1]): 6.10
SMILES: COc1cc2c(Oc3ccc(NC(=O)NN4C(=O)CSC4c4cccc(F)c4F)cc3)ccnc2cc1OC1CCN(C(=O)NC(C)C)CC1 (configuration not stated)

pIC50 (HT-29 [1]): 6.39
SMILES: COc1cc2c(Oc3ccc(NC(=O)NN4C(=O)CSC4c4ccccc4F)cc3)ccnc2cc1OC1CCN(C(=O)NC(C)C)CC1 (configuration not stated)

pIC50 (HT-29 [1]): 5.65
SMILES: CCNC(=O)N1CCC(Oc2cc3nccc(Oc4ccc(NC(=O)NN5C(=O)CSC5c5ccc(F)cc5)cc4)c3cc2OC)CC1 (configuration not stated)

pIC50 (HT-29 [1]): 6.04
SMILES: COc1cc2c(Oc3ccc(NC(=O)NN4C(=O)CSC4c4c(F)cc(F)cc4F)cc3)ccnc2cc1OC1CCN(C(=O)NC(C)C)CC1 (configuration not stated)

pIC50 (HT-29 [1]): 6.02
SMILES: COc1cc2c(Oc3ccc(NC(=O)NN4C(=O)CSC4c4ccc(F)cc4F)cc3)ccnc2cc1OC1CCN(C(=O)NC(C)C)CC1 (configuration not stated)

pIC50 (HT-29 [1]): 5.90
SMILES: COc1cc2c(Oc3ccc(NC(=O)NN4C(=O)CSC4c4ccccc4)cc3)ccnc2cc1OC1CCN(C(=O)NC(C)C)CC1 (configuration not stated)

pIC50 (HT-29 [1]): 5.77
SMILES: CCCCNC(=O)N1CCC(Oc2cc3nccc(Oc4ccc(NC(=O)NN5C(=O)CSC5c5ccc(F)cc5)cc4)c3cc2OC)CC1 (configuration not stated)

pIC50 (HT-29 [1]): 5.97
SMILES: COc1cc2c(Oc3ccc(NC(=O)NN4C(=O)CSC4c4ccc(F)c(F)c4)cc3)ccnc2cc1OC1CCN(C(=O)NC(C)C)CC1 (configuration not stated)

pIC50 (HT-29 [1]): 6.41
SMILES: COc1cc2c(Sc3ccc(NC(=O)NN4C(=O)CSC4c4c(F)cccc4F)cc3)ccnc2cc1OCC1CCN(C(=O)NC(C)C)CC1 (configuration not stated)

pIC50 (HT-29 [1]): 6.38
SMILES: COc1cc2c(Sc3ccc(NC(=O)NN4C(=O)CSC4c4c(F)cccc4F)cc3)ccnc2cc1OC1CCN(C(=O)NC(C)C)CC1 (configuration not stated)

pIC50 (HT-29 [1]): 6.07
SMILES: COc1cc2c(Oc3ccc(NC(=O)NN4C(=O)CSC4c4ccc(F)cc4)cc3)ccnc2cc1OC1CCN(C(=O)NC(C)C)CC1 (configuration not stated)

From ChEMBL document CHEMBL4706527, “Identification of novel quinoline analogues bearing thiazolidinones as potent kinase inhibitors for the treatment of colorectal cancer” (Eur J Med Chem, 2020)
